From PubChem BioAssay
An excerpt weighted towards active compounds, which were near 1.9% of everything screened.
core dimer inh: HCV core protein dimerization inhibition; TR-FRET GST/Flag-core106 dimerization, 1536-well; inhibition, % at 5 µM; 0.33% of 300,000 active;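 active means inhibition above the mean of all tested compounds plus 3 SD, set per screening campaign, cut at about 45% in these data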
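Material: GST/Flag-tagged HCV core106 proteins. Incubation: 4 h, 22.5 °C incubation. Read-out basis: inhibition (%) from 671 over 617 nm ratio. Measured by: TR-FRET, excitation 340 nm, emission 617 and 671 nm.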
NadD block: inhibitors of Staphylococcus aureus NadD. 0.78% of 360,000 active. AID 602399. purified NadD enzyme, colorimetric absorbance read-out. inhibition, % at 20 µM; in the data active means inhibition above about 26%
VIM-2 inh: blocks Pseudomonas aeruginosa VIM-2 metallo-beta-lactamase | purified VIM-2, nitrocefin hydrolysis, epi-absorbance fluorescence | inhibition, % at 5.6 µM | 0.89% of 290,000 active;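 active means inhibition above the mean of all tested compounds plus 3 SD, cutoff set per screening run, cut at about 7.5% in these data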;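 further: red hydrolysis product quenches plate fluorescence so inhibitors raise well fluorescence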
IMP-1 inh: blocks Pseudomonas aeruginosa IMP-1 metallo-beta-lactamase; 0.45% of 290,000 active; AID 1556; inhibition, % at 5.6 µM; purified IMP-1, nitrocefin hydrolysis, epi-absorbance fluorescence;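 active means inhibition above the mean plus 3 SD of all compounds in the same screening run, cut at about 4.5% in these data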
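Assay system: purified recombinant IMP-1 beta-lactamase. Input: IMP-1 0.2 nM before substrate addition. Buffer or medium: Zinc- and detergent-supplemented HEPES buffer, pH 7.1. Schedule: 25 °C, 15 min preincubation, 25 min reaction. Signal: Epi-absorbance fluorescence, 480 nm excitation, 530 nm emission. Evaluation: percent inhibition from optical density relative to buffer-blank wells.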
Large screens that a line does not name were inactive.

CSc1nc(O)c(N=Nc2ccc(F)cc2F)c(=O)[nH]1	none
Cn1cccc1CC(=O)N/N=C/c1cc([N+](=O)[O-])ccc1Cl	core dimer inh 48.1
O=C(O)c1ccc(S(=O)(=O)c2ccc(Sc3ccc(C(=O)O)c(C(=O)O)c3)cc2)cc1	VIM-2 inh 8.9
O=C(COc1ccc(-c2ccccc2)cc1)N/N=C/c1ccccc1Br	none
COc1ccc(CCNc2nc(C)nc3c2oc2ccccc23)cc1OC	none
CCN(CC)CCCNc1nc(-c2ccccc2)nc2ccccc12	none
Cn1c2ccc(F)cc2c2nnc(SCC(=O)Nc3cccc(O)c3)nc21	VIM-2 inh 8.8
O=C(Cn1c(=O)c2cccn2c2ccccc21)NCCc1ccc(Cl)cc1	IMP-1 inh 13.2
Cn1c(=O)c([N+](=O)[O-])c(NCCCn2ccnc2)c2ccccc21	VIM-2 inh 7.9
CN(C)C(=O)c1ccc2c(c1[N+](=O)[O-])C(=O)c1ccccc1C2=O	none
CC(=O)N1CCN(C(=O)CCC(=O)O)CC1	none
Cc1ccc2c(c1)C(c1ccccc1)N(C(=O)c1c(F)cccc1Cl)CC(=O)N2 (stereo not drawn)	none
O=C(OCc1cc(=O)n2c(n1)sc1ccccc12)c1cccc(O)c1	core dimer inh 51
Cc1cccc(N2CC(C(=O)Nc3nnc(SCC(=O)NCC4CCCO4)s3)CC2=O)c1 (stereo not drawn)	core dimer inh 65.1
Cc1cc(C(=O)Nc2sc3c(c2C#N)CCC(C)C3)no1 (stereo not drawn)	none
COCCCn1cc(CN2CC(N3CCN(CCN(C)C)CC3)CS2(=O)=O)nn1 (stereo not drawn)	none (no result: core dimer inh, VIM-2 inh, IMP-1 inh)
Cc1cc2occ(CC(=O)Nc3nnc(C4CC4)s3)c2cc1C	IMP-1 inh 20
CCOc1ccccc1NC(=O)CCNS(=O)(=O)c1ccccc1	IMP-1 inh 7.3
Fc1ccc(-c2ccc(CNCc3ccccn3)o2)cc1	VIM-2 inh 11.0
CN(C)C(=O)/C(=C/c1ccc(-c2cccc([N+](=O)[O-])c2)o1)NC(=O)c1ccccc1	none
Cn1nnnc1SCC(=O)C(C)(C)C	none
Cc1cccc(S(=O)(=O)c2c(N)n(/N=C/c3cccnc3)c3nc4ccccc4nc23)c1	none
O=c1[nH]c(C2CCCN(S(=O)(=O)c3ccccc3)C2)nc2c1nnn2Cc1ccc2c(c1)OCCO2 (stereo not drawn)	none
O=C(c1ccc(Cl)cc1)c1c[nH]cc1-c1ccccc1	IMP-1 inh 4.5
COC1=CC(=O)C(O)=C(CCCCCCC/C=C/CCCCCCCC2=C(O)C(=O)C=C(OC)C2=O)C1=O	NadD block 51 (no result: VIM-2 inh, IMP-1 inh)
O=C(CSc1nnc(NC(=O)c2cccc(F)c2)s1)NC1CCCC1	VIM-2 inh 11.3
CCOC(=O)C1CCN(c2nc(C)nc3c2oc2ccccc23)CC1	none (no result: VIM-2 inh, IMP-1 inh)
O=C1OCC(c2ccccc2)=C1c1ccc(S(=O)(=O)N2CCOCC2)s1	IMP-1 inh 44
Cc1ccc(S(=O)(=O)NC(=O)NCCCN2CCOCC2)cc1	none
CC(C)(C)n1nnnc1SCC(=O)Nc1nn(-c2ccccc2)nc1C(N)=O	none
COc1ccc(-c2sc(C(=O)c3ccc(Cl)cc3Cl)cc2CC(=O)O)cc1	VIM-2 inh 11
O=C(Nc1ccc2c(c1)CN(Cc1ccc(CO)o1)CC2)c1ccc(C(F)(F)F)cc1	core dimer inh 57.5
COc1cccc(-c2nn(-c3ccccc3)cc2CN2CCCO2)c1	none
O=C1CSC(=S)N1/N=C/c1ccc(C(F)(F)F)cc1	none
CN(C)S(=O)(=O)N1CCC(Oc2ccc(C(=O)N3C[C@@H]4CCC[C@H]3C4)cc2)CC1	none
O=C(N/N=C/c1ccc(Sc2ccccn2)o1)c1cc2ccccc2cc1O	NadD block 62.2
O=C(COC(=O)c1cc(S(=O)(=O)Nc2ccccc2Cl)ccc1O)Nc1ccc(F)c(F)c1F	none (no result: core dimer inh, VIM-2 inh, IMP-1 inh)
C#CCn1c(=NC(=O)c2ccc(S(=O)(=O)N3CCc4ccccc4C3)cc2)sc2cc(S(N)(=O)=O)ccc21	NadD block 47
Cc1ccc([C@@H]2CC=C(C(=O)O)[C@H](c3ccc(C(C)(C)C)cc3)N2S(=O)(=O)c2ccc(C)cc2)cc1	none (no result: core dimer inh, VIM-2 inh, IMP-1 inh)
Cc1c(OCC(=O)N2CCC(C(=O)O)CC2)ccc2c3c(c(=O)oc12)CCCC3	none
Cc1nc(N)sc1-c1csc(Nc2ncccn2)n1	IMP-1 inh 26.9 (no result: core dimer inh)
O=c1cc(CSc2nnnn2-c2ccccc2)nc(Nc2ccc(F)cc2)[nH]1	VIM-2 inh 10.0
CCCN(CCC)CCNC(=O)c1cc2c(=O)n(CC)c3ccccc3c2s1	VIM-2 inh 10.3
Cc1ccc2nc(N3CCN(S(=O)(=O)c4ccc5c(c4)OCCO5)CC3)c(C#N)cc2c1	core dimer inh 59.2
CCc1nc(Nc2cccc(O)c2)c2oc3ccccc3c2n1	none (no result: core dimer inh)
COC(=O)c1ccccc1NC1=C/C(=N\S(=O)(=O)c2ccc(C(=O)O)cc2)c2ccccc2C1=O	NadD block 47
Cc1ccc(OCC(=O)Nc2ccc([N+](=O)[O-])cn2)cc1C	none
CCCN(C(=O)c1cc(S(=O)(=O)N2CCN(CC)CC2)ccc1Cl)C1CCS(=O)(=O)C1 (stereo not drawn)	none (no result: core dimer inh, VIM-2 inh, IMP-1 inh)
CCOC(=O)C1c2cccc(O)c2CCN1C(C)=O (stereo not drawn)	none (no result: core dimer inh, VIM-2 inh, IMP-1 inh)
Cn1cc(C2=C(c3ccc(Cl)cc3Cl)C(=O)NC2=O)c2ccccc21	IMP-1 inh 4.9
CCn1c2ccccc2c2nnc(SCC(=O)N3CC(C)OC(C)C3)nc21 (stereo not drawn)	VIM-2 inh 8.3
COc1cccc(C(=O)Oc2ccc(/C=N/Nc3ccc(C(=O)O)cc3)cc2OC)c1	none
COC(=O)COc1ccc(-c2nn(C)c(=O)c3ccccc23)cc1	none
CCN1CCN(C(=O)C2=C(C(=O)O)CCCC2)CC1	IMP-1 inh 12.7
Cc1ccc([C@@H]2[C@@H]3C(=O)N(c4ccccc4)C(=O)[C@@H]3[C@]3(C)C(=O)N(Cc4ccc(-c5ccccc5)cc4)CC(=O)N23)o1	none
O=C1c2ccccc2C(=O)N1Cc1cccnc1	none
CC(=O)c1ccc(S(=O)(=O)N2CCN(C(C)C(=O)N(C)Cc3ccccc3)CC2)cc1 (stereo not drawn)	none (no result: core dimer inh, VIM-2 inh, IMP-1 inh)
CN1C(=O)Cc2cc(S(=O)(=O)NCc3c(F)cccc3Cl)ccc21	none
CCN(CC)CCN(C(=O)C1=COCCO1)c1nc2ccc(C)cc2s1	none
COc1ccc(-n2nc([N+](=O)[O-])c(=NC3CCN(Cc4ccccc4)CC3)n2O)cc1	IMP-1 inh 9.4
CC1CCN(S(=O)(=O)c2cccc(S(=O)(=O)N3CCOCC3)c2)CC1	IMP-1 inh 5.4
COCCNC(=S)N1CCC(C(=O)c2ccc3c(c2)OCCO3)CC1	none
COc1ccccc1Nc1nc(-c2sc(N)nc2C)cs1	none
Cc1ccccc1NC(=O)CON=C(N)c1ccccc1	none (no result: core dimer inh, VIM-2 inh, IMP-1 inh)
CCOc1ccc(CNC(=O)Cn2c(=O)c3cccn3c3ccccc32)cc1	IMP-1 inh 6.2
Cc1ccc(S(=O)(=O)c2c(N)n(CCCN(C)C)c3nc4ccccc4nc23)cc1	none
CCN1C(=O)c2cccc3c(S(=O)(=O)N4CCC(C)CC4)ccc1c23	none (no result: core dimer inh, VIM-2 inh, IMP-1 inh)
O=C1C(NS(=O)(=O)c2ccc(Cl)cc2)=C(N2CCCCC2)C(=O)c2ccccc21	VIM-2 inh 9.3
